Test results: ChEMBL document CHEMBL1148328, “Synthesis and structure-activity relationships of parasiticidal thiosemicarbazone cysteine protease inhibitors against Plasmodium falciparum, Trypanosoma brucei, and Trypanosoma cruzi” (J Med Chem, 2004)

What was measured:
Cruzipain = Cruzipain (Trypanosoma cruzi, UniProt P25779); assay: Inhibition of cruzain from Trypanosoma cruzi
Procedure, shortened: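 Recombinant cruzain (2 nM) preincubated 5 min at room temperature with 0.5–10 μM inhibitor in 100 mM sodium acetate pH 5.5 with 5 mM DTT, 0.7% DMSO. Reaction started with Z-Phe-Arg-AMC at 20 μM final (Km 1 μM), followed by fluorescence at ex 355/em 460. IC50 read graphically from inhibition vs log[I], seven concentrations with at least two in the linear range.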

Rhodesain = Rhodesain (Trypanosoma brucei rhodesiense, UniProt Q95PM0); assay: Inhibition of rhodesain from Trypanosoma brucei rhodesiense
Procedure, shortened: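 Recombinant rhodesain (3 nM) preincubated 5 min at room temperature with 0.5–10 µM inhibitor in 100 mM sodium acetate pH 5.5, 5 mM DTT, 0.7% DMSO final. Z-Phe-Arg-AMC then added (20 µM final) and fluorescence rise followed at ex 355/em 460. IC50 read graphically from linear portion of inhibition vs log[I], seven concentrations, at least two in linear range.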

[1] = test system: Trypanosoma brucei rhodesiense; assay: Effective dose required to inhibit Trypanosoma brucei rhodesiense in culture; format: functional; details: read-out: ED50 (the source's name)
Procedure, shortened: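 T. b. rhodesiense grown at 37 °C, 5% CO2 in HMI-9 with 10% FBS and 10% Serum Plus, seeded at 10⁴ cells/mL. Inhibitor serially diluted directly in culture from the top concentration down to 1 nM. Exposure 48 h at 37 °C. Viability read as ATP content by CellTiter-Glo luminescence after 5 min shaking at room temperature, or by hemacytometer count.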

[2] = Survival of infected cells against Trypanosoma cruzi in days at a dose of 5 uM; Toxicity = Toxic
[3] = Survival of infected cells against Trypanosoma cruzi in days at a dose of 5 uM; Toxicity = None
Falcipain 2 = molecular target: T1, Falcipain 2 (Plasmodium falciparum, UniProt Q9N6S8); assay: Inhibition of falcipain2 from Plasmodium falciparum
T1 sequence (Q9N6S8 whole entry): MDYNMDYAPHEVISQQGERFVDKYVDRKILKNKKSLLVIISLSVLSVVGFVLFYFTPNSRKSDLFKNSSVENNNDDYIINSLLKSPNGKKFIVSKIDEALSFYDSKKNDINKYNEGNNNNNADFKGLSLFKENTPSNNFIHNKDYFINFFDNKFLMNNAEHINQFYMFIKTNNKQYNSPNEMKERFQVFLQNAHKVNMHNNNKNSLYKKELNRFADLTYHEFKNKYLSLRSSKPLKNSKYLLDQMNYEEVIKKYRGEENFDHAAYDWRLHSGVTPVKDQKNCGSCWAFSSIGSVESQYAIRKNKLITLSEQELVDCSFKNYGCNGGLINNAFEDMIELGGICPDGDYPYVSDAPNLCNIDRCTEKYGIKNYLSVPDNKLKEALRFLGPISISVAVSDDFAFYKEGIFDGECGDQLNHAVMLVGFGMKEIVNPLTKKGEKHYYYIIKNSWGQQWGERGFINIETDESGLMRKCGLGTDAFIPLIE
Procedure, shortened: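 Recombinant falcipain-2 preincubated 30 min at room temperature with inhibitor in 100 mM sodium acetate pH 5.5 with 10 mM DTT, DMSO at most 1%. Z-Leu-Arg-AMC then added to 25 μM final, and fluorescence monitored 15 min at room temperature. IC50 taken from plots of percent activity against compound concentration.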

Plasmodium falciparum = assay: Effective inhibition of Plasmodium falciparum; format: functional; details: read-out: ED50 (the source's name)
Procedure, shortened: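 W2-strain parasites at 1% parasitemia and 2% hematocrit, run in duplicate. Inhibitor diluted from DMSO stocks in 1:5 steps to final 10 μM, 2000, 400, 80, 16 and 3.2 nM. Cultures kept 2 days at 37 °C, then washed and fixed in 1% formaldehyde/PBS. Parasitemia measured by flow cytometry with YOYO-1 DNA stain.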

Chain of Rhodesain (Q95PM0 whole entry): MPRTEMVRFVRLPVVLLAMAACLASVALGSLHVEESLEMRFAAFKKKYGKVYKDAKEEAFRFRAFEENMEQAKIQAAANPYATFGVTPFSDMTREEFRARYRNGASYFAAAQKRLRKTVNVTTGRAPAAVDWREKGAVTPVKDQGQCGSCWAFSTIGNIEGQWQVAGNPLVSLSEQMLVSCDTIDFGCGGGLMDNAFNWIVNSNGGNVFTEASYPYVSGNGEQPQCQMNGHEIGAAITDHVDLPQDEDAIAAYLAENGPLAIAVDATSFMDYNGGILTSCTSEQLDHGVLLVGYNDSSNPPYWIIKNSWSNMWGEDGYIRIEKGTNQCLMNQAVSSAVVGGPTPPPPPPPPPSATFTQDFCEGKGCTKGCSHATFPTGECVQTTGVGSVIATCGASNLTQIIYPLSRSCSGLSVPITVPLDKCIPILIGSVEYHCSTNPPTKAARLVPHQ
Chain of Cruzipain (P25779 whole entry): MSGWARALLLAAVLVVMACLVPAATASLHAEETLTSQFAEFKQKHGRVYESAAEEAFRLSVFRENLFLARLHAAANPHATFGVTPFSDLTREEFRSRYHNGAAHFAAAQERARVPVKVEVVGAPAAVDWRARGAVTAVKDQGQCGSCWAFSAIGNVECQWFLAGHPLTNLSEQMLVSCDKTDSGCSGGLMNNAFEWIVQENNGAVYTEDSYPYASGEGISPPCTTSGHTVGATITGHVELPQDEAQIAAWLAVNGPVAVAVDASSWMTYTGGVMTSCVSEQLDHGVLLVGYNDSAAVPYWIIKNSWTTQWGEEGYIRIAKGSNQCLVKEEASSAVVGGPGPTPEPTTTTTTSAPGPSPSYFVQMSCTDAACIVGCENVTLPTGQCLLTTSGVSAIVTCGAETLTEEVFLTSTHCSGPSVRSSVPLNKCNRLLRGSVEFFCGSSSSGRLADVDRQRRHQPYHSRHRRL

SMILES | IC50 (Cruzipain) [µM] | IC50 (Rhodesain) [µM] | EC50 [1] [µM] | Survival [2] [days] | Survival [3] [days] | IC50 (Falcipain 2) [µM] | EC50 (Plasmodium falciparum) [µM]
C/C(=N\N=C(\N)S)c1ccc(Oc2ccccc2)cc1 | 10 | 8 | 3 | 28 | – | – | –
C/C(=N\N=C(\N)S)c1cccc(-c2ccccc2)c1 | 8 | 1.1 | 12 | – | 43 | – | –
C/C(=N/N=C(/N)S)c1cccc(/C(C)=N/N=C(/N)S)c1 | 5 | 0.33 | > 20 | – | 5 | – | –
C/C(=N\N=C(\N)S)c1ccc(-c2ccccc2)cc1 | 5 | 0.09 | 10 | 8 | – | 10 | > 20
C/C(=N\N=C(/S)N1CCCCC1)c1cccc(Br)c1 | 5 | 4 | 3 | – | 5 | – | –
C/C(=N\N=C(/S)N1CCN(C)CC1)c1cccc(Br)c1 | 5 | 4 | 2 | 14 | – | > 20 | 4
C/C(=N\N=C(\N)S)c1ccc(Nc2ccccc2)cc1 | > 20 | 18 | 4.5 | – | 43 | > 20 | 9.9
C/C(=N/N=C(/N)S)c1cccc(/C(C)=N/N=C(/N)S)n1 | – | – | – | – | – | > 20 | 0.03
CS/C(S)=N/N=C(\C)c1ccccn1 | – | > 20 | 0.3 | – | – | > 20 | 0.03
C/C(=N\N=C(\N)S)c1cccc(Br)c1 | 0.06 | 0.05 | > 20 | – | 43 | – | –
C/C(=N\NC(N)=S)c1ccccn1 | > 20 | > 20 | 4 | – | 43 | > 20 | 0.08
CCN(CC)/C(S)=N/N=C(\C)c1cccc(Br)c1 | 5 | 1.8 | 3 | – | 5 | – | –
C/C(=N\N=C(\N)S)c1cccc(Nc2ccccc2)c1 | > 20 | 0.8 | 8 | – | 43 | – | –
CS/C(S)=N/N=C(\C)c1cccc(Br)c1 | > 20 | > 20 | 10 | 7 | – | – | –
C/C(=N\N=C(\N)S)c1cccc(Oc2ccccc2)c1 | 10 | 0.55 | 6 | 27 | – | – | –
